We go through 15 compounds from ChEMBL document CHEMBL3352724, “Phenolic Glycosides from the Twigs of Salix glandulosa” (J Nat Prod, 2014).

The term IC50 denotes the concentration needed to halve the response being measured.

One data set has as its system A549. In words: Cytotoxicity against human A549 cells by sulforhodamine B bioassay. It is filed as functional, cell-based. The gist of the method: (§1)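 Sulforhodamine B assay on cultured human tumor cell lines A549, SK-OV-3, A498 and HCT15. Run at the Korea Research Institute of Chemical Technology.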
Data set [1] in a line: Cytotoxicity against human SKOV3 cells by sulforhodamine B bioassay. It is filed as functional, cell-based. Particulars: SK-OV-3. The procedure, abridged: as §1
Data set [2] is described as follows: Cytotoxicity against human HCT15 cells by sulforhodamine B bioassay. The class given is functional, cell-based. Particulars: HCT-15. The procedure, abridged:
as §1

Data set [3] can be described thus: Cytotoxicity against mouse BV2 cells by MTT assay. Also on record: concentration or dose not given beside the values. Particulars: bv-2.
The nature of data set [4]: Antineuroinflammatory activity against mouse BV2 cells assessed as inhibition of LPS-induced NO production treated with compound 30 mins and challenged with LPS for 24 hrs. To be noted: BV-2.
In the next data set the test system is SK-MEL-2. Description: Cytotoxicity against human SK-MEL-2 cells by sulforhodamine B bioassay. The class given is functional, cell-based.

`O=C(/C=C/c1ccc(O)cc1)O[C@H]1[C@H](O[C@@H]2CCCC[C@H]2O)O[C@H](CO)[C@@H](O)[C@@H]1O`: the IC50 in the data set with A549 was > 10 µM; in data set [1], > 10 µM; in data set [2], > 10 µM; in data set [4] it was 20.5 µM. For the same compound, in data set [3], the Activity stood at 107.2%.

For `O=C(/C=C\c1ccc(O)cc1)O[C@H]1[C@H](O[C@@H]2CCCC[C@H]2O)O[C@H](CO)[C@@H](O)[C@@H]1O`, the IC50 in the data set on A549 is > 10 µM; in data set [1], > 10 µM; in data set [2], > 10 µM; in data set [4], 6.6 µM. This compound also came in with an Activity in data set [3] of 102.5%.

Regarding `O=C(/C=C/c1ccc(O)cc1)OC[C@H]1O[C@@H](O[C@@H]2CCCC[C@H]2O)[C@H](O)[C@@H](O)[C@@H]1O`, the IC50 in the data set on A549 was > 10 µM; in data set [1], > 10 µM; in data set [2], > 10 µM; in data set [4] it was 14.8 µM. In data set [3], the Activity came out at 100.7%.

As for `O=C(/C=C\c1ccc(O)cc1)OC[C@H]1O[C@@H](O[C@@H]2CCCC[C@H]2O)[C@H](O)[C@@H](O)[C@@H]1O`, the IC50 (in the data set with A549; in data set [1]; in data set [2]) was > 10 µM each time.

With `O=C(OC[C@H]1O[C@@H](O[C@@H]2CCCC[C@H]2O)[C@H](O)[C@@H](O)[C@@H]1O)c1ccc(O)cc1`, the concentration for half-maximal inhibition (IC50) (in the data set on A549; in data set [1]; in data set [2]) was > 10 µM throughout.

For `O=C(/C=C/c1ccc(O)cc1)O[C@H]1[C@H](O[C@H]2CCCC[C@@H]2O)O[C@H](CO)[C@@H](O)[C@@H]1O`, the IC50 in the data set on A549 was > 10 µM; in data set [1], > 10 µM; in data set [2] it was > 10 µM; in data set [4], 15.5 µM. Further, the Activity in data set [3] is on record as 93.6%.

`O=C(/C=C\c1ccc(O)cc1)O[C@@H]1[C@H](O[C@H]2CCCC[C@@H]2O)O[C@H](CO)[C@@H](O)[C@H]1O`: the IC50 was > 10 µM in the data set with A549, > 10 µM in data set [1], > 10 µM in data set [2] and 18.1 µM in data set [4]. In addition, in data set [3], the Activity was determined as 96.2%.

For `O=C(/C=C\c1ccc(O)cc1)O[C@@H]1[C@H](O[C@@H]2CCCC[C@@H]2O)O[C@H](CO)[C@@H](O)[C@H]1O`, the IC50 (in the data set on A549; in data set [1]; in data set [2]) was > 10 µM throughout.

As to `O=C(/C=C/c1ccc(O)cc1)O[C@H]1[C@H](O[C@H]2CCCC[C@H]2O)O[C@H](CO)[C@@H](O)[C@@H]1O`, the IC50 (with A549; in data set [1]; in data set [2]) was > 10 µM in each case.

For the compound `O=C(/C=C\c1ccc(O)cc1)O[C@H]1[C@H](O[C@H]2CCCC[C@H]2O)O[C@H](CO)[C@@H](O)[C@@H]1O`, the IC50 (in the data set on A549; in data set [1]; in data set [2]) was > 10 µM each time.

As for `O=C(/C=C/c1ccc(O)cc1)OC[C@H]1O[C@@H](O[C@H]2CCCC[C@H]2O)[C@H](O)[C@@H](O)[C@@H]1O`, the 50% inhibitory concentration (IC50) (in the data set with A549; in data set [1]; in data set [2]) was > 10 µM throughout.

`O=C(/C=C\c1ccc(O)cc1)OC[C@H]1O[C@@H](O[C@H]2CCCC[C@H]2O)[C@H](O)[C@@H](O)[C@@H]1O`: the IC50 (in the data set with A549; in data set [1]; in data set [2]) was > 10 µM each time.

In the case of `O=C(/C=C/c1ccc(O)cc1)O[C@H]1[C@H](O[C@@H]2CCCC[C@@H]2O)O[C@H](CO)[C@@H](O)[C@@H]1O`, the IC50 (in the data set on A549; in data set [1]; in data set [2]) was > 10 µM in each case.

On to `COc1cccc2c1C(=O)c1c(O)c3c(c(O)c1C2=O)C[C@@](O)(C(=O)CO)C[C@@H]3O[C@H]1C[C@H](N)[C@H](O)[C@H](C)O1` [DOXORUBICIN], for which the IC50 in the data set on A549 is 0.0014 µM; in data set [1], 0.0217 µM; in the data set on SK-MEL-2, 0.0025 µM; in data set [2] it was 0.108 µM.

`CNC(=N)NCCC[C@H](N)C(=O)O` [TILARGININE] showed an Activity in data set [3] of 99.8%. Also, the IC50 in data set [4] was 24.3 µM.
